Here are results for 38 molecules from ChEMBL document CHEMBL2311527, “Synthesis of cembranoid analogues and evaluation of their potential as quorum sensing inhibitors” (Bioorg Med Chem, 2013).

Activity calls are given as the source filed them. The calls are words filed in the database; no cut-off is given here.

In the first assay the test system is Chromobacterium violaceum. Kind of assay: Inhibition of quorum sensing system in Chromobacterium violaceum ATCC 31532 assessed as inhibition of violacein pigment production measured per disk after 48 hrs by NCCLS disk diffusion method. The procedure, abridged:
(§1)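 Sterile 5.2 mm filter-paper disks were loaded with 30.0, 15.0, 7.5, 5.0 and 2.5 per disk from MeOH solutions and air-dried for 1 h. They were placed on trypticase soy agar spread with C. violaceum broth culture (10^6 cfu/mL, 0.5 McFarland) and incubated 48 h at 26 °C. The endpoint was the minimum amount per disk giving a colourless, opaque but viable halo, meaning violacein loss without growth inhibition. Kojic acid and Cu2O served as positive controls.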
For the molecule `C=C(C)[C@H]1CC/C(C)=C/CC[C@@](C)(Cl)[C@H](O)CC/C(CO)=C/[C@@H]1O`, the INH was 30 µg.
On the same count and under the same terms, under `C=C(C)[C@H]1CC/C(C)=C/CCC(C)(C=O)CC/C(COC(C)=O)=C/[C@@H]1O` (stereo not given in full) stands 7.5 µg.
Turning to `C=C(C)[C@H]1CC/C(C)=C/C/C=C(\C)[C@H](O)CC/C(COC(C)=O)=C\[C@@H]1OC(C)=O`, the INH was 2.5 µg.
The same measure, in the same setting: under `C=C(C)[C@@H]1CC[C@@H](C)[C@H](OC(C)=O)CC[C@H](C)CC(=O)C[C@@H](C)[C@H](OC(C)=O)C1` stands 30 µg; under `C=C(C)[C@H]1CC/C(C)=C/CC[C@](C)(O)[C@H](O)CC/C(COC(C)=O)=C/[C@@H]1O`, 7.5 µg; under `C=C(C)[C@@H]1CC[C@@H](C)[C@H](O)CC[C@H](C)CC(=O)C[C@@H](C)[C@H](O)C1`, 7.5 µg.
Regarding `C=C1CC/C=C(\C)CC[C@H](C(=C)C)[C@@H](O)/C=C(\COC(C)=O)CC[C@H]1O`, the INH was 7.5 µg.
Still for that read-out and setting: the value for `C=C(C)[C@@H]1CC[C@@H](C)C(=O)CC[C@H](C)CC(=O)C[C@@H](C)[C@H](OC(C)=O)C1` was 7.5 µg; that for `C=C(C)[C@@H]1CC[C@@H](C)[C@H](OC(C)=O)CC[C@@H](C)CC(=O)C[C@@H](C)[C@H](OC(C)=O)C1` was 15 µg.
Still for that read-out and setting: under `C=C1CC/C=C(\C)CC[C@H](C(=C)C)[C@@H](OC(C)=O)/C=C(/COC(C)=O)CC[C@H]1O` stands 7.5 µg; under `C=C(C)[C@H]1C[C@H](O)/C(C)=C/CC[C@@]2(C)O[C@@H]2CC/C(COC(C)=O)=C/[C@@H]1O`, 30 µg; under `C=C(C)[C@H]1CC/C(C)=C/CC[C@@]2(C)O[C@H]1/C=C(\CO)CC[C@H]2O`, 30 µg.
On the same count and under the same terms, the value for `C=C(C)[C@H]1CC/C(C)=C/C/C=C(/C)[C@@H](O)CC/C(COC(C)=O)=C\[C@@H]1OC(C)=O` was 7.5 µg; that for `C=C(C)[C@@H]1CC[C@@H](C)[C@H](O)CC[C@H](C)CC2(O)C[C@@H](C)[C@@H](C1)O2` was 7.5 µg.
On to `C=C(C)[C@H]1CC/C(C)=C/CC[C@@](C)(Cl)[C@H](O)CC/C(COC(C)=O)=C/[C@@H]1O`, for which the INH was found to be 7.5 µg.
Same read-out and setting: under `O=c1cc(CO)occ1O` stands 90 µg.

Another assay deals with Chromobacterium violaceum. The experiment in a line: Antibacterial activity against Chromobacterium violaceum ATCC 31532 assessed as growth inhibition at 2.5 to 30 ug/disk after 48 hrs by NCCLS disk diffusion method. The assay is classed as functional, organism-based. (In general: Agar diffusion results depend on both activity and mobility in agar.)
On to `C=C(C)[C@@H]1CC[C@@H](C)[C@H](OC(C)=O)CC[C@H](C)CC(=O)C[C@@H](C)[C@H](OC(C)=O)C1`, for which the “growth inhibition (GI)” value is “inactive”.
As for `C=C(C)[C@@H]1CC[C@@H](C)[C@H](O)CC[C@H](C)CC2(O)C[C@@H](C)[C@@H](C1)O2`, the “growth inhibition (GI)” value is “inactive”.

The subject of another assay is Chromobacterium violaceum. Kind of assay: Inhibition of quorum sensing system in Chromobacterium violaceum ATCC 31532 assessed as inhibition of violacein pigment production at 30 ug/disk after 48 hrs by NCCLS disk diffusion method. The procedure, abridged:
as §1
In the case of `C=C(C)[C@H]1CC/C(C)=C/CC[C@]2(C)O[C@H]1/C=C(\COC(C)=O)CC[C@H]2O`, the inhibition result is “inactive”.
Same read-out and setting: the value for `C=C(C)[C@@H]1C/C=C(/COC(C)=O)CC[C@H]2O[C@]2(C)CC/C=C(\C)CC1` was “inactive”; that for `C=C(C)[C@H]1CC/C(C)=C/CC[C@@](C)(O)[C@H](O)CC/C(CO)=C/[C@@H]1O` was “inactive”; that for `C=C(C)[C@H]1CC[C@@](C)(O)[C@H]2CCC(=C)[C@@H](CC/C(CO)=C/[C@@H]1O)O2` was “inactive”.
Same read-out and setting: under `C=C(C)[C@@H]1C/C=C(\COC(C)=O)CC[C@@H](O)C(=C)CC/C=C(\C)CC1` stands “inactive”.
On the same count and under the same terms, the value for `C=C(C)[C@@H]1CC[C@@H](C)C(=O)CC[C@H](C)CC(=O)C[C@@H](C)[C@H](O)C1` was “inactive”.
On to `C=C(C)[C@@H]1C/C=C(\COC(C)=O)CC[C@@H](O)[C@](C)(Cl)CC/C=C(\C)CC1`, for which the inhibition result is “inactive”.
On the same count and under the same terms, the value for `C=C(C)[C@H]1CC/C(C)=C/CC[C@@]2(C)O[C@@H]2CC/C(CO)=C\[C@@H]1O` was “inactive”; that for `C=C(C)[C@H]1CC/C(C)=C/CC[C@@](C)(O)[C@@H]2CC/C(=C/[C@@H]1O)CO2` was “inactive”; that for `C=C(C)[C@@H]1CC[C@@H](C)[C@H](O)CC[C@@H](C)CC(=O)C[C@@H](C)[C@H](O)C1` was “inactive”.
As to `C=C(C)[C@@H]1C/C=C(\COC(C)=O)CC[C@@H](O)/C(C)=C\C/C=C(\C)CC1`, the inhibition entry was “inactive”.
Same read-out and setting: the value for `C=C(C)[C@@H]1CC[C@@H](C)C(=O)CC[C@H](C)CC2(O)C[C@@H](C)[C@@H](C1)O2` was “inactive”; that for `C=C(C)[C@@H]1CC[C@@H](C)[C@H](O)CC[C@@H](C)CC2(O)C[C@@H](C)[C@@H](C1)O2` was “inactive”.
For `C=C(C)[C@H]1CC/C(C)=C/C/C=C(/C)[C@H](O)CC/C(COC(C)=O)=C/[C@@H]1O`, the inhibition entry was “inactive”.
Still for that read-out and setting: under `CC(=O)OCC12CC[C@H]3O[C@]3(C)CCC3OC3(C)CC[C@H]([C@]3(C)CO3)[C@@H](O)C1O2` (stereo not given in full) stands “inactive”; under `C=C(C)[C@H]1CC[C@@](C)(I)[C@H]2CC[C@@](C)(O2)[C@@H](I)CC/C(COC(C)=O)=C/[C@@H]1O`, “inactive”.
Take `C=C(C)[C@H]1CC/C(C)=C/CC[C@@]2(C)O[C@@H]2CC/C(C=O)=C/[C@@H]1O`: the inhibition entry was “inactive”.
The same measure, in the same setting: under `C=C(C)[C@H]1CC/C(C)=C/CCC(C)C(=O)CC/C(COC)=C/[C@@H]1O` (stereo not given in full) stands “inactive”.
Still for that read-out and setting: under `C=C(C)[C@H]1CC/C(C)=C/CC[C@@]2(C)O[C@@H]2CC/C(COC(C)=O)=C\[C@@H]1O` stands “inactive”; under `C=C(C)[C@H]1CC/C(C)=C/CC[C@@]2(C)O[C@@H]2CC/C(COC(C)=O)=C\[C@@H]1OC(C)=O`, “inactive”.
Still for that read-out and setting: the value for `C=C(C)[C@H]1CC/C(C)=C/CC[C@@]2(C)O[C@@H]2CCC(C=O)=CC1=O` was “inactive”; that for `C=C(C)[C@H]1CC/C(C)=C/CC[C@@](C)(Cl)[C@H](O)CC/C(COC(C)=O)=C\[C@@H]1OC(C)=O` was “inactive”.
